Active and inactive are the calls of the source. The rule behind the calls is not given here.

One assay has as its system Mus musculus. In words: Antitumor activity in parous MMTV-Neu transgenic FVB mouse assessed as tumor volume at 25 mg/kg, ip qd for 5 days. Type of assay: functional, organism-based. The arrangement: dose 25 mg/kg. The gist of the method:
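Autochthonous mammary tumors in parous FVB MMTV-Neu mice expressing wild-type rat HER2/Neu. Agent given at 25 mg/kg for 5 consecutive days in the first week; paclitaxel cohorts received 13.3 mg/kg i.v. qd 3×/week over the 2-week treatment period. Read-out is fold change in volume of individual tumors, with mean ± SEM per group.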

Assay [1] addresses T1, Indoleamine 2,3-dioxygenase 1 (Homo sapiens, UniProt P14902). In words: Inhibition of purified human recombinant IDO.
Assay [2] deals with B16-F10. In words: Antitumor activity in mouse B16-F10 cells isografted athymic NCr-nu/nu mouse at 25 mg/kg, ip qd for 5 days. It is filed as functional, organism-based. The arrangement: dose 25 mg/kg. The gist of the method:
(§1)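 Mice given 1 × 10^5 B16-F10 melanoma cells s.c.; i.p. dosing at 25 mg/kg qd 5 days a week begins 7 days later and runs until the experiment ends. Tumors are measured by caliper twice weekly until control tumors reach ~5000 mm3. Data are mean tumor size ± SEM. Treated and untreated groups are compared at study end by two-tailed Mann–Whitney test.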

The test system of assay [3] is B16-F10. In words: Antitumor activity in mouse B16-F10 cells isografted C57BL/6 mouse at 25 mg/kg, ip qd for 5 days. It is filed as functional, organism-based. The arrangement: dose 25 mg/kg. The gist of the method: as §1
For assay [4], the system named is B16-F10. In words: Antitumor activity in mouse B16-F10 cells isografted IDO knockout C57BL/6 mouse at 25 mg/kg, ip qd for 5 days. The arrangement: dose 25 mg/kg. Type of assay: functional, organism-based. The gist of the method: as §1
The nature of assay [5]: Cytotoxicity against human TREx cells expressing doxycyclin-inducible IDO assessed as cell viability by SRB assay. Type of assay: functional. To be noted: read-out: LD50 (the source's name). In a few lines: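 T-REx cells with inducible human IDO cDNA, seeded at 20000/well in DMEM + 10% FBS, induced 72 h with 20 ng/mL doxycycline, rinsed, then exposed to serial compound dilutions in phenol red-free DMEM + 10% FBS for 18 h, in triplicate.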
(In general: In SRB staining, fixed cells bind dye roughly in proportion to their protein.)

In assay [6] the target is T1, Indoleamine 2,3-dioxygenase 1. In words: Inhibition of purified human recombinant IDO expressed in TREx cells. The gist of the method:
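T-REx cells carrying doxycycline-inducible human IDO cDNA are seeded at 20000/well and induced 72 h with doxycycline. They are rinsed, then exposed in triplicate to serial dilutions in phenol red-free DMEM + 10% FBS for 18 h and TCA-fixed. Supernatant kynurenine is read with p-DMAB at 490 nm, corrected for SRB viability. IC50 is taken from a sigmoidal curve.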
Target sequence in this assay (P14902 whole entry): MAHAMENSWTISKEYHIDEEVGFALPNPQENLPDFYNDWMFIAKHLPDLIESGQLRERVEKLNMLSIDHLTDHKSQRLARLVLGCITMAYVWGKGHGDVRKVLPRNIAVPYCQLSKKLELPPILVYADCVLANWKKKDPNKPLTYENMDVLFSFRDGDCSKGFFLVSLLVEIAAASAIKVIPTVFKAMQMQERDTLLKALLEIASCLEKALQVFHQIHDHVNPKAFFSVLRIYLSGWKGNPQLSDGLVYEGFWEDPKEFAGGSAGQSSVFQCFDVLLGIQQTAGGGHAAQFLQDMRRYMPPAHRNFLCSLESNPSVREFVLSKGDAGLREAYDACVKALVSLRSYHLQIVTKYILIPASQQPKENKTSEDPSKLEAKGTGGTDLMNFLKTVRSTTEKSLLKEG

In the case of `CC1=CC(=O)c2ccccc2C1=O` [MENADIONE], the result in the assay on Mus musculus and with B16-F10 [3] was Active. In addition, the IC50 (usually the concentration that inhibits the measured activity by half) in assay [1] amounted to 1 µM. Further, the outcome with B16-F10 [2] and in the assay with B16-F10 [4] was inactive. In addition, the CC50 in assay [5] was 126 µM.

`O=C1C=Cc2ccccc2C1=O` [1,2-NAPHTHOQUINONE]: in assay [1], the IC50 came to 7.1 µM.

In the case of `CC1(C)C=CC2=C(O1)C(=O)c1ccc(O)cc1C2=O`, the IC50 in assay [1] was 5.52 µM.

For the molecule `CCCCNC1C2=C(OC(C)(C)C1O)C(=O)c1ccccc1C2=O` (trans isomer), the IC50 was 87 µM in assay [6] and 0.082 µM in assay [1].

On to `CC1(C)OC2=C(C(=O)c3ccccc3C2=O)C(O)C1Br` (stereo not given), for which the 50% inhibitory concentration (IC50) in assay [1] amounted to 0.512 µM.

Turning to `CC1(C)C=CC2=C(O1)C(=O)c1ccccc1C2=O` [DEHYDRO-ALPHA-LAPACHONE], the IC50 in assay [1] is 0.214 µM.

In the case of `COC1C2=C(OC(C)(C)C1O)C(=O)c1ccccc1C2=O` (cis isomer), the IC50 in assay [1] turned out to be 0.976 µM.

As for `COC1=CC(=O)c2ccccc2C1=O` [2-Methoxy-1,4-naphthoquinone], the IC50 in assay [1] was 0.72 µM.

With `O=C1C=CC(=O)C=C1`, the result in assay [1] was inactive.

Consider `CC1=C(SC[C@H](NC(=O)CC[C@H](N)C(=O)O)C(=O)NCC(=O)O)C(=O)c2ccccc2C1=O`, for which the IC50 in assay [1] came out at 0.88 µM.

As for `O=C1C=CC(=O)c2c(O)cccc21` [JUGLONE], the IC50 in assay [1] amounted to 1 µM.

As to `COc1cccc2c1C(=O)C1=C(OC(C)(C)C=C1)C2=O`, the IC50 in assay [1] stood at 2.13 µM.

As to `CC1(C)OC2=C(C(=O)c3ccccc3C2=O)C(SCc2ccccc2)C1O` (trans isomer), the IC50 in assay [1] worked out at 2.12 µM.

As to `CC1(C)C=CC2=C(O1)C(=O)c1cccc(O)c1C2=O`, the IC50 in assay [1] worked out at 0.19 µM.

On to `COc1ccc2c(c1)C(=O)C1=C(OC(C)(C)C=C1)C2=O`, for which the IC50 in assay [1] is 3.02 µM.

Turning to `CC1(C)OC2=C(C(=O)c3ccccc3C2=O)[C@@H]2O[C@@H]21`, in assay [1], the half-inhibitory concentration (IC50) stood at 4.95 µM.

Regarding `COC(=O)C1(C)C=CC2=C(O1)C(=O)c1ccccc1C2=O` (stereo not given), the IC50 in assay [1] was determined as 0.247 µM.

Turning to `O=c1ccoc2ccccc12`, the outcome in assay [1] was inactive.

With `CC1(C)OC2=C(C(=O)c3ccccc3C2=O)C(SCc2ccccc2)C1O` (cis isomer), the 50% inhibitory concentration (IC50) in assay [1] worked out at 3.45 µM.

On to `C=CCNC1C2=C(OC(C)(C)C1O)C(=O)c1ccccc1C2=O` (trans isomer), for which the IC50 in assay [1] was found to be 0.186 µM.

`COc1ccc2c(c1)C(=O)C1=C(C=CC(C)(C)O1)C2=O`: in assay [1], the IC50 was determined as 0.933 µM.

For the molecule `CC1(C)C=CC2=C(O1)C(=O)c1c(O)cccc1C2=O`, the concentration for half-maximal inhibition (IC50) in assay [6] was determined as 69 µM; in assay [1] it was 0.121 µM.

Consider `O=C1C=CC(=O)C(c2ccccc2)=C1`, for which the result in assay [1] was inactive.

Regarding `CCCCN[C@H]1C2=C(OC(C)(C)[C@H]1O)C(=O)c1ccccc1C2=O`, the IC50 in assay [1] came out at 0.13 µM.

On to `O=C1C=C(O)C(=O)c2ccccc21` [LAWSONE], for which the IC50 in assay [1] is 675 µM.

`COc1cccc2c1C(=O)C1=C(C=CC(C)(C)O1)C2=O`: the IC50 in assay [1] was 2.92 µM.

For the molecule `COC1C2=C(OC(C)(C)C1O)C(=O)c1ccccc1C2=O` (trans isomer), in assay [1], the IC50 came to 3.96 µM.

Take `CCc1c(C)cc2c(c1O)C(=O)C1=C(C2=O)C(C)(C)C(=O)C(C)(C(=O)OC)O1` (stereo not given): the Ki (commonly a measure of affinity in units of concentration, obtained from inhibition or displacement) in assay [1] was found to be 0.12 µM.

With `CC1(C)OC2=C(C(=O)c3ccccc3C2=O)C(OCc2ccccc2)C1O` (stereo not given), the IC50 in assay [1] is 1.09 µM.

On to `CC1(C)CCC2=C(O1)C(=O)c1ccccc1C2=O` [ALPHA-LAPACHONE], for which the IC50 in assay [1] turned out to be 4.34 µM.

As to `CC1=C(C/C=C(\C)CCC[C@H](C)CCC[C@H](C)CCCC(C)C)C(=O)c2ccccc2C1=O`, in assay [1], the outcome was inactive.

For `CC1(C)OC2=C(C(=O)c3ccccc3C2=O)C(N2CCOCC2)C1O` (cis isomer), in assay [1], the IC50 is 1.1 µM.

Regarding `CC1(C)OC2=C(C(=O)c3ccccc3C2=O)C(O)C1O` (stereo not given), in assay [1], the half-maximal inhibitory concentration (IC50) was found to be 1.5 µM.

For the molecule `CC1(C)C=CC2=C(O1)C(=O)c1cc(O)ccc1C2=O`, the IC50 in assay [1] was 2.05 µM.

On to `Cc1c(SC[C@H](NC(=O)CC[C@H](N)C(=O)O)C(=O)NCC(=O)O)c(O)c2ccccc2c1O`, for which the IC50 in assay [1] is 0.34 µM.

As for `O=C1C(Cl)=C(Cl)C(=O)c2ccccc21` [Dichlon], the IC50 in assay [1] turned out to be 0.28 µM.

Regarding `CC1(C)OC2=C(C(=O)c3ccccc3C2=O)C(N2CCOCC2)C1O` (trans isomer), the IC50 in assay [1] was determined as 0.361 µM.

Consider `CC1=CC(=O)C=CC1=O`, for which the result in assay [1] was inactive.

The values are drawn from ChEMBL document CHEMBL1144666, “Indoleamine 2,3-dioxygenase is the anticancer target for a novel series of potent naphthoquinone-based inhibitors” (J Med Chem, 2008).
